# Screening data as filed in PubChem.
# Sampled rows, rich in hits. Any-hit rate of the full collection: about 2.9%.
# PRMT1 FP inh: blocks human protein arginine methyltransferase 1; recombinant PRMT1, activity-based probe fluorescence polarization; 370,000 tested, 1.3% active; inhibition, % at 2.79 µM;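 active means inhibition above about 21% made by adding two undisclosed values, limit read from the data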
# SIAE inh: inhibitors of human sialic acid acetylesterase SIAE; Q9HAT2; SIAE FP-Rh probe binding, fluorescence polarization; inhibition, % at 9.66 µM; 370,000 tested, 0.69% active;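 active means inhibition above a cutoff: mean of compounds within the control limits plus 3 SD of those, cut at about 17% in these data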;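 further: 0% = plate median of compound wells and 100% = probe without SIAE protein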
# ATG4B inh: inhibitors of human ATG4B cysteine protease; Q9Y4P1; ATG4B cleavage of LC3-PLA2, NBD-HPC fluorescence, 1 h; inhibition, % at 8.33 µM; 340,000 tested, 0.51% active; AID 504462; in the data active means inhibition above about 40%
# HTRA1 inh: HTRA1 (human) protease inhibition. recombinant HTRA1, FP-rhodamine activity-based probe, fluorescence polarization. inhibition, % at 5.96 µM. 340,000 tested, 0.5% active; in the data active means inhibition above about 36%;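 further: 0% = enzyme with DMSO and 100% = wells lacking enzyme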
# ABHD4 inh: ABHD4 (mouse) inhibition, primary FP screen | AID 720543 | inhibition, % at 8.92 µM | purified mABHD4, FP-Rh probe fluorescence polarization | 370,000 tested, 0.54% active;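 active means inhibition exceeding the mean over every tested compound plus 3 SD, cut at about 30% in these data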;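 further: 0% = plate median of compound wells and 100% = S159A mutant with DMSO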
# Target sequence (Q8VD66 whole entry, looked up): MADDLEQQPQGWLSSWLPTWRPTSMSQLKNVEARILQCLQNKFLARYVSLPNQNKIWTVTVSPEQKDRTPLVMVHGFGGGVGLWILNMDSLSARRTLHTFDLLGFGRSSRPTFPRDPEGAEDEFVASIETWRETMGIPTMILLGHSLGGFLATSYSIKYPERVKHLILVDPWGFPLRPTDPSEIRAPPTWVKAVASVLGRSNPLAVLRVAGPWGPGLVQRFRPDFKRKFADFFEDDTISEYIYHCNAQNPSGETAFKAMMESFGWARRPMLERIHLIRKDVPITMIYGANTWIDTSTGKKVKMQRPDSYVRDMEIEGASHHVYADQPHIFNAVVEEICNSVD
#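 Assay system: mABHD4 protein; medium: HEPES pH 7.0, NaCl, Pluronic buffer; dosing: 8.92 µM, single dose; schedule: 45 min + 60 min at 25 °C; signal: FP readout, ex 525 nm / em 598 nm; read-out: normalized percent inhibition of probe labeling; repeats: single replicate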
# TCR-CD3 inh: inhibitors of human TCR-CD3 interaction | 360,000 tested, 0.37% active | inhibition, % at 9.4 µM | AID 651800 | TAMRA-labeled TCR probe fluorescence, biochemical;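 further: recombinant mutant TCR 2C K166C tagged with TAMRA read by polarization; 0% = receptor in buffer alone and 100% = receptor with positive control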
# HTRA1 conf: confirmation of human HTRA1 inhibitors. recombinant HTRA1, FP-rhodamine activity-based probe, fluorescence polarization. 1,600 tested, 66% active. inhibition, % at 5.96 µM. shares compounds with HTRA1 inh;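 active means mean inhibition over three repeats above a set limit taken from the earlier primary screen, cut at about 37% in these data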;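 further: 0% = HTRA1 with DMSO and 100% = wells lacking HTRA1; inhibitors block probe binding so polarization drops and inhibition rises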
# BSA TAMRA ctr: BSA probe counter-screen for TCR-CD3 inhibitors; shares compounds with TCR-CD3 inh; inhibition, % at 9.4 µM; TAMRA-labeled BSA probe fluorescence counterscreen; 1,200 tested, 10% active; in the data active means inhibition above about 23%;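 further: 0% = buffer low control and 100% = reference high control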
# TCR-CD3 inh conf: TCR-CD3 interaction inhibition, confirmation | shares compounds with TCR-CD3 inh | TAMRA-labeled TCR probe fluorescence binding assay | inhibition, % at 9.4 µM | 1,200 tested, 48% active | AID 652036
# PRMT1 inh conf: confirmation of human PRMT1 inhibitors; shares compounds with PRMT1 FP inh; recombinant His-PRMT1, activity-based probe fluorescence polarization; inhibition, % at 2.79 µM; 3,300 tested, 42% active;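 active means mean inhibition across replicates above the hit cutoff derived for the earlier primary screen, cut at about 22% in these data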
# ABHD4 confirm: ABHD4 (mouse) inhibition, FP confirmation; shares compounds with ABHD4 inh; purified mABHD4, FP-Rh probe fluorescence polarization; inhibition, % at 8.92 µM; 1,800 tested, 55% active;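 active means mean inhibition across replicates above the hit cutoff set in the primary screen, cut at about 30% in these data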;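 further: 0% = wild-type ABHD4 with DMSO and 100% = catalytically dead S159A mutant with DMSO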
# Active calls of the source: *; x = no result shown. Unless noted, no stated cut-off is given here; in the data, active means inhibition above about 19%; inactive means the rest.
SMILES,PRMT1 FP inh,SIAE inh,ATG4B inh,HTRA1 inh,ABHD4 inh,TCR-CD3 inh,HTRA1 conf,ABHD4 confirm,others
Cc1cc2nc3c(=O)n(C4CCCCC4)c(=O)[nH]c3nc2cc1N,94*,12,-56,58*,25,-3,28,x,PRMT1 inh conf=118*
OC(c1ccccc1)(c1ccccc1)C1CCN(CCCOc2ccc(Br)cc2)CC1,-3,-1,x,x,14,x,x,x,
COc1cc(C)ccc1C(=O)N1CCC(Oc2cccnc2)CC1,1,4,x,x,8,x,x,x,
O=C(N[C@H](C(=O)N1CCC[C@H]1C(=O)NCc1ccccc1)c1ccccc1)c1ccc(Cl)cc1Cl,2,2,x,x,-2,0,x,x,
O=c1c2ccccc2nc(COc2ccccc2)n1/N=C/c1ccc(O)c(O)c1,0,-2,3,72*,36*,17,82*,11,
CCCC(=O)NC(c1ccc(OC)cc1)c1ccc2cccnc2c1O (centres undefined),-2,12,-10,27,4,-5,x,x,
CCOC(=O)[C@]12CCCCC/C=C\1N(Cc1ccc(OC)cc1)C(=O)[C@H]2CC(=O)N1CCN(C(=O)C2CC2)CC1,0,-3,x,x,-5,x,x,x,
Cc1ccc(S(=O)(=O)/N=C2\C=C(Nc3cccc(C(=O)O)c3)C(=O)c3ccccc32)cc1,2,4,37,52*,33*,0,30,62*,
O=C1C(NS(=O)(=O)c2cccs2)=C(N2CCN(c3cccc(C(F)(F)F)c3)CC2)C(=O)c2ccccc21,10,3,64*,45*,43*,0,69*,70*,
CCOC(=O)Cc1csc(NC(=O)NC2(C(F)(F)F)Oc3cc(Cl)c(Cl)cc3O2)n1,9,-1,-14,37*,30*,6,64*,13,
COc1ccc(C(=O)CSc2nnc(-c3cccc(Cl)c3)n2Cc2ccco2)cc1,7,-6,x,x,-7,x,x,x,
OC(c1ccccc1)(c1ccccc1)C1CCN(CCCNc2ccccc2F)CC1,1,4,x,x,3,x,x,x,
Cc1cc(/C=N/NC(=O)C(O)(c2ccccc2)c2ccccc2)c(C)n1-c1ccc(C(=O)O)cc1,0,-4,18,-5,25,6,x,x,
COC(=O)c1cc(-c2cccc3ccccc23)c(=O)n2c1CCC2,-4,5,x,x,-7,x,x,x,
CN=c1scc(-c2ccccc2F)n1/N=C/c1ccc(O)c(O)c1O,20,16,-14,72*,49*,16,77*,60*,
COC(=O)[C@]12C[C@H](CC(=O)NCc3ccccc3)C(=O)N(Cc3cccc4ccccc34)C1=C[C@H](C1CCCC1)O[C@@H]2C,-5,-2,x,x,12,x,x,x,
Nc1scc2c(C(=O)N/N=C/c3ccc(Cl)cc3)nn(-c3ccccc3)c(=O)c12,22*,12,-4,41*,44*,12,-4,20,
COC(=O)C1CN(Cc2cn(Cc3ccc(OC)cc3)nn2)CCS(=O)(=O)N1Cc1ccc(Cl)cc1 (centres undefined),1,-2,x,x,-3,x,x,x,
Cc1ccc(C)c(OCCC(=O)OCC(=O)N2c3ccccc3NC(=O)C2(C)C)c1,-1,2,-4,-11,-6,0,x,x,
O=C(O)c1ccc(N=Nc2c(O)ccc3ncccc23)cc1,3,1,11,39*,73*,-14,29,80*,
Oc1ccc(/C=N/Nc2cc(N3CCCC3)nc(N3CCCC3)n2)cc1O,5,22*,-4,58*,35*,33*,140*,40*,
Cc1ccc2c(c1)-c1c(cnn1CC(=O)NCCc1ccc(Cl)cc1)CO2,3,6,x,x,0,x,x,x,
CC1(C)CCN2CCC(C)(C)c3c(O)ccc1c32,54*,-17,1,66*,21,11,27,x,PRMT1 inh conf=14
CCOC(=O)C1CCN(C(=O)Nc2ccc3c(c2)nc(C)n3C)CC1,2,-1,8,-2,-1,-2,x,x,
Cc1ccc(-c2nc3ccccc3[nH]2)cc1NC(=O)c1ccc2c(c1)OCO2,3,-17,20,-25,-9,-3,x,x,
SMILES,PRMT1 FP inh,SIAE inh,ATG4B inh,HTRA1 inh,ABHD4 inh,TCR-CD3 inh,HTRA1 conf,ABHD4 confirm,others
Cc1cccc(Nc2nc(-c3ccc(O)c(O)c3)cs2)n1,1,4,-7,60*,34*,-1,59*,57*,
O=C(O)c1cccc(CN2C(=O)c3ccccc3C2=O)c1,-1,-1,-7,1,-8,-13,x,x,
O=C(C1CC1)C1(C(=O)N2CCOCC2)CC(c2ccccn2)=NO1 (centres undefined),-2,3,x,x,-5,x,x,x,
COc1cc(/C=C2/C(=O)NN(c3ccc(Cl)c(Cl)c3)C2=O)cc([N+](=O)[O-])c1O,26*,-8,38,38*,60*,7,42*,80*,PRMT1 inh conf=16
CC(C)Nc1ccc(Nc2ccnc3cc4ccccc4cc23)cc1,-3,8,11,39*,31*,-2,46*,54*,
CCN(CC)c1ccc(N=Cc2c(C)[nH]c3ccccc23)cc1,14,14,-7,50*,36*,-5,22,30*,
O=C(O)c1ccc(/C=N/NC(=O)c2cc3ccccc3cc2O)cc1,7,13,2,42*,31*,1,16,-6,
Nc1nc(-c2ccccc2)c(N=Nc2ccccc2Cl)s1,1,14,1,73*,46*,11,115*,76*,
Cc1ccc(NC(=O)CC2SC(=O)N(c3ccccc3)C2=O)cc1 (centres undefined),14,5,-4,4,-4,-18,x,x,
N#Cc1c(N)nc2c3c(sc(=N)c2c1N)NC(=O)CC3c1c(F)cccc1Cl (centres undefined),1,0,8,63*,35*,10,25,17,
Cc1cccc2c(N=Nc3ccc(S(=O)(=O)Nc4cccc(Cl)c4)cc3[N+](=O)[O-])c(O)[nH]c12,1,3,4,37*,43*,3,28,-43,
CCCC(=O)C1=C(c2ccccc2)C(C#N)(C#N)C(C#N)=C1N,18,13,-5,38*,38*,1,55*,22,
CCCS(=O)(=O)NC(=O)C1(C)CCCN(C(=O)CSc2ccccc2)C1 (centres undefined),2,-3,x,x,5,8,x,x,
